How the values were obtained:
[1] = molecular target: T1, Sterol O-acyltransferase 1 (Rattus norvegicus, UniProt O70536); experiment: In vitro Acyl coenzyme A:cholesterol acyltransferase inhibition in hepatic microsomes isolated from cholesterol-fed rats; design: species or system Liver
T1 sequence (O70536 whole entry): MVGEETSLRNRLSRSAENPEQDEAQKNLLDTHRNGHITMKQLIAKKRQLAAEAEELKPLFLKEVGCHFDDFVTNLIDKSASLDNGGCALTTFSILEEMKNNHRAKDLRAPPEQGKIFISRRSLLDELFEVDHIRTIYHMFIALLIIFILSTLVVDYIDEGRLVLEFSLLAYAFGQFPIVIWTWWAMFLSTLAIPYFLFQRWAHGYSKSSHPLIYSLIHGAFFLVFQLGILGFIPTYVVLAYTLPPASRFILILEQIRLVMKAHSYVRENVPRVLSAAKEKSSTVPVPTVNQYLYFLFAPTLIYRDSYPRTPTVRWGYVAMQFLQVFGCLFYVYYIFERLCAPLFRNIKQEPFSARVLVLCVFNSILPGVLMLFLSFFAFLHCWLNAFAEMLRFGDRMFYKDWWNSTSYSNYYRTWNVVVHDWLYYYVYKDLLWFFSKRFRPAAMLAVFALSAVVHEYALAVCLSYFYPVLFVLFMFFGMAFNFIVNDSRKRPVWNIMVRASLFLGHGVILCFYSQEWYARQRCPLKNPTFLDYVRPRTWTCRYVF
Procedure, shortened: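 Hepatic microsomes from cholesterol-fed rats (LAI screen); ACAT inhibition reported as IC50.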

Rattus norvegicus [2] = experiment: Percent change in total cholesterol level in cholic acid (0.5%),cholesterol(1.5%),peanut oil(5.5%) fed rats at 3 mg/kg.; format: functional
Procedure, shortened: (§1)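 Acute screen (APCC) in male Sprague-Dawley rats, 200–225 g. Compound given orally as a suspension in water with carboxymethylcellulose (1.5%) and Tween-20 (0.2%). Rats then ate a high-fat, high-cholesterol PCC meal (peanut oil 5.5%, cholesterol 1.5%, cholic acid 0.5%). Plasma total cholesterol measured and expressed as percent change from controls.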

Rattus norvegicus [3] = experiment: Percent of high density lipoprotein cholesterol was in cholesterol fed rat at the dose of 10 mg/kg; format: functional
Rattus norvegicus [4] = experiment: Percent of non high density lipoprotein cholesterol measured in cholesterol fed rat at the dose of 10 mg/kg; format: functional
Rattus norvegicus [5] = experiment: Percent change in total cholesterol level in cholic acid (0.5%),cholesterol(1.5%),peanut oil(5.5%) fed rats at 30 mg/kg.; format: functional; procedure, shortened: as §1
Rattus norvegicus [6] = experiment: Percent of non high density lipoprotein cholesterol measured in cholesterol fed rat at the dose of 30 mg/kg; format: functional
Rattus norvegicus [7] = experiment: Percent of high density lipoprotein cholesterol was in cholesterol fed rat at the dose of 30 mg/kg; format: functional
Oryctolagus cuniculus [8] = experiment: Plasma drug levels at the dose of 25 mg/kg in rabbit; format: functional, organism-based; design: dose 25 mg/kg
Procedure, shortened: (§2)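 Male New Zealand White rabbits, 1.2–1.5 kg, dosed at 25 or 50 mg/kg in the daily meal (3% peanut oil, 3% coconut oil). Blood taken predose and at intervals up to 24 h. Plasma solvent-extracted and assayed by HPLC–UV; limit of quantitation 20 ng/mL.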

Rattus norvegicus [9] = organism: Rattus norvegicus; experiment: Percent of non high density lipoprotein cholesterol was measured in cholesterol fed rat by using oleic acid vehicle; format: functional
Procedure, shortened: (§3)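 Chronic PCC rat screen with drug and PCC diet given together for 7 days. Compound dosed either in an aqueous carboxymethylcellulose vehicle (PCC-CMC) or in an oleic acid vehicle (PCC-OA). Change in plasma non-HDL-C measured.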

Oryctolagus cuniculus [10] = experiment: Plasma drug levels at the dose of 50 mg/kg in rabbit; format: functional, organism-based; design: dose 50 mg/kg; procedure, shortened: as §2
[11] = molecular target: T2, Acyl-CoA:cholesterol acyltransferase (Oryctolagus cuniculus) (UniProt Q95214); experiment: Percent inhibition of cholesterol of ACAT by ABIO bioassay at the dose of 25 mg/kg in rabbits.; format: functional, organism-based; design: dose 25 mg/kg
T2 sequence (whole entry): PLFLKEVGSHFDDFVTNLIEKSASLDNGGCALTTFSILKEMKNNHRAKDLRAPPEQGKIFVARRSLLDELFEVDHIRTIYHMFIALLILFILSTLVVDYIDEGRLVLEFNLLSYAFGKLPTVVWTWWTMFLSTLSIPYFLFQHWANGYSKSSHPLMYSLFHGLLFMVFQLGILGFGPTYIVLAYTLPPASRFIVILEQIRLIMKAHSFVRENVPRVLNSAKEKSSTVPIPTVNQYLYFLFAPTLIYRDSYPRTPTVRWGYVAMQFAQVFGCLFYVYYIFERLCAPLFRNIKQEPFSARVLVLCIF
Procedure, shortened: (§4)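 Oral bioactivity (ABIO) in male New Zealand White rabbits, 1.2–1.5 kg. Compound given at 25 or 50 mg/kg in the daily meal (3% peanut oil, 3% coconut oil). Plasma extracts incubated with rat liver microsomes and ACAT reaction inhibition expressed as relative percent inhibition.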

Rattus norvegicus [12] = organism: Rattus norvegicus; experiment: Percent of non high density lipoprotein cholesterol was measured in cholesterol fed rat by using aqueous vehicle; format: functional; procedure, shortened: as §3
[13] = molecular target: T2, Acyl-CoA:cholesterol acyltransferase (Oryctolagus cuniculus); experiment: Percent inhibition of cholesterol of ACAT by ABIO bioassay at the dose of 50 mg/kg in rabbits.; format: functional, organism-based; design: dose 50 mg/kg; procedure, shortened: as §4
Rattus norvegicus [14] = experiment: Percent of total cholesterol was measured in cholesterol fed rat at the dose of 30 mg/kg
Rattus norvegicus [15] = experiment: Percent of total cholesterol was measured in cholesterol fed rat at the dose of 3 mg/kg
Rattus norvegicus [16] = experiment: Percent of high density lipoprotein cholesterol was measured in cholesterol fed rat at the dose of 10 mg/kg; format: functional

Row | SMILES | IC50 [1] [nM] | Delta TC (Rattus norvegicus [2]) [%] | Delta TC (Rattus norvegicus [5]) [%] | further results
1 | CCCCCCCCCCCCCCCCOC(=O)C(C(=O)Nc1c(C(C)C)cccc1C(C)C)c1ccccc1 (stereo unspecified) |  |  | -26 | 
2 | CCCCCCCCCCCCOC(=O)C(C(=O)Nc1c(OC)cc(OC)cc1OC)c1ccccc1 (stereo unspecified) |  | -51 | -51 | Of non-HDL-C (Rattus norvegicus [6]): -71%; Of HDL-C (Rattus norvegicus [7]): 127%
3 | CCCCC(C)(C)OC(=O)C(C(=O)Nc1c(C(C)C)cccc1C(C)C)c1ccccc1 (stereo unspecified) |  | -65 | -72 | 
4 | CCOC(=O)C(C(=O)Nc1c(C(C)C)cccc1C(C)C)c1ccccc1 (stereo unspecified) | > 5000 |  | -23 | 
5 | CCCCCCCCCCCCCCCCCCOC(=O)C(C(=O)Nc1c(C(C)C)cccc1C(C)C)c1ccccc1 (stereo unspecified) | 200 |  | -25 | 
6 | CCOC(=O)C(C)(C)C(=O)Nc1c(C(C)C)cccc1C(C)C | > 1000 |  | -24 | 
7 | CCCCCCCCOC(=O)C(C(=O)Nc1c(C(C)C)cccc1C(C)C)c1ccccc1 (stereo unspecified) |  | -46 | -56 | 
8 | CCCCCCCCCCCCOC(=O)C(C(=O)Nc1c(C(C)C)cc(C(C)C)cc1C(C)C)c1ccccc1 (stereo unspecified) | 56 |  | -21 | 
9 | CCCCCCCCCCCCOC(=O)C(C(=O)Nc1c(C(C)C)cc(C(C)C)cc1C(C)C)c1ccccn1 (stereo unspecified) | 180 |  | -9 | 
10 | CCCCCCCCCCCCCCC(C)(C)OC(=O)C(C(=O)Nc1c(C(C)C)cccc1C(C)C)c1ccccc1 (stereo unspecified) | 72 |  | -37 | 
11 | CCCOC(=O)C(C(=O)Nc1c(C(C)C)cccc1C(C)C)c1ccccc1 (stereo unspecified) | > 1000 |  | -20 | 
12 | CCOC(=O)C(F)C(=O)Nc1c(C(C)C)cccc1C(C)C (stereo unspecified) | > 1000 |  | 1 | 
13 | CCCCCCCCCCCCC(C)OC(=O)C(C(=O)Nc1c(C(C)C)cccc1C(C)C)c1ccccc1 (stereo unspecified) |  | -46 | -61 | Of non-HDL-C (Rattus norvegicus [6]): -75%; Of HDL-C (Rattus norvegicus [7]): 215%

Second part, led by results:

Row | IC50 [1] [nM] | SMILES | Delta TC (Rattus norvegicus [2]) [%] | Delta TC (Rattus norvegicus [5]) [%] | further results
14 | 21 | CCCCCCCCCCCCC(C)OC(=O)C(C)(C)C(=O)Nc1c(C(C)C)cccc1C(C)C (stereo unspecified) |  |  | 
15 | 13 | CCCCCCCCCCOC(=O)C(C(=O)Nc1c(C(C)C)cccc1C(C)C)c1ccccc1 (stereo unspecified) | -27 | -58 | Of HDL-C (Rattus norvegicus [3]): -5%; Of non-HDL-C (Rattus norvegicus [4]): 21%
16 | 12 | CCCCCCCCCOC(=O)C(C(=O)Nc1c(C(C)C)cccc1C(C)C)c1ccccc1 (stereo unspecified) | -53 | -67 | 
17 | 12 | CCCCCCCCCCCCC(C)(C)OC(=O)C(C(=O)Nc1c(C(C)C)cccc1C(C)C)c1ccccc1 (stereo unspecified) |  | -26 | 
18 | 16 | CCCCCCCCCCCCCCOC(=O)C(C(=O)Nc1c(C(C)C)cccc1C(C)C)c1ccccc1 (stereo unspecified) |  | -49 | Of non-HDL-C (Rattus norvegicus [6]): -57%; Of HDL-C (Rattus norvegicus [7]): 28%
19 | 20 | CCCCCCCCCCCCC(C)(C)OC(=O)C(C(=O)Nc1c(OC)cc(OC)cc1OC)c1ccccc1 (stereo unspecified) |  |  | 
20 | 13 | CCCCCCCCCCC(C)OC(=O)C(C(=O)Nc1c(C(C)C)cccc1C(C)C)c1ccccc1 (stereo unspecified) |  | -37 | Of non-HDL-C (Rattus norvegicus [6]): -64%; Of HDL-C (Rattus norvegicus [7]): 97%
21 | 32 | CCCCCCCCCCCCOC(=O)C(F)C(=O)Nc1c(C(C)C)cccc1C(C)C (stereo unspecified) |  | -36 | 
22 | 50 | CCCCCCCOC(=O)C(C(=O)Nc1c(C(C)C)cccc1C(C)C)c1ccccc1 (stereo unspecified) | -47 | -71 | Of HDL-C (Rattus norvegicus [3]): 2%; Of non-HDL-C (Rattus norvegicus [4]): -21%
23 | 10 | CCCCCCCCCCCCOC(=O)C(C(=O)Nc1c(C(C)C)cccc1C(C)C)c1ccccc1 (stereo unspecified) | -29 | -63 | Of non-HDL-C (Rattus norvegicus [6]): -80%; Plasma level (Oryctolagus cuniculus [8]): 131 ng/mL; Non-HDL-C (Rattus norvegicus [9]): -54%; Of HDL-C (Rattus norvegicus [7]): 148%; Plasma level (Oryctolagus cuniculus [10]): 140 ng/mL; inhibition [11]: 99%; Non-HDL-C (Rattus norvegicus [12]): -54%; inhibition [13]: 100%; TC (Rattus norvegicus [14]): -63%; TC (Rattus norvegicus [15]): -29%
24 | 30 | CCCCCCCCCCCCC(C)OC(=O)C(C(=O)Nc1c(OC)cc(OC)cc1OC)c1ccccc1 (stereo unspecified) | -48 | -59 | Of non-HDL-C (Rattus norvegicus [6]): -85%; Of HDL-C (Rattus norvegicus [7]): 272%
25 | 8 | CCCCCCCCCCCCOC(=O)C(C(=O)Nc1c(C(C)C)cccc1C(C)C)c1ccccn1 (stereo unspecified) |  | -43 | 
26 | 40 | CCCCCC(C)OC(=O)C(C(=O)Nc1c(C(C)C)cccc1C(C)C)c1ccccc1 (stereo unspecified) | -61 | -67 | Delta non HDL-C (Rattus norvegicus [4]): -18%; Delta HDL-C (Rattus norvegicus [16]): -1%

Source: ChEMBL document CHEMBL1131340, “alpha-Substituted malonester amides: tools to define the relationship between ACAT inhibition and adrenal toxicity” (J Med Chem, 1998)
